PfHsp90 yeast 2 = growth inhibition of PfHsp90-expressing yeast, primary screen, antimalarial PfHsp90 inhibitor project, S. cerevisiae, BacTiter-Glo luminescence, single point, set 2. BacTiter-Glo ATP, 48 h; yeast lacking PDR1 and PDR3 efflux regulators. inhibition, % at 9.4 µM. 310,000 compounds, 0.32% hits. AID 504621, 2011;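 active = every replicate shows inhibition above about 80%, whatever the replicate mean, limit read from the data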;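 also: 0% = DMSO neutral controls and 100% = 20 µM radicicol positive controls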
Cneo AK release = Cryptococcus neoformans cell lysis inducers, primary screen, AK release luminescence, single concentration. lysis activity, % at 15 µM. C. neoformans lysis, adenylate kinase release luminescence, 4 h; normalised: neutral wells 0, clomiphene wells 100. 360,000 compounds, 0.2% hits;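 active = mean lysis activity across replicates of at least 80%, whatever share of replicates individually reach that level; inactive = mean lysis activity below 80%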
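Assay system: Cryptococcus neoformans yeast cells / Dosing: single-point compound dose / Timing: 4 h at 37 °C static, read 1 h later / Measured by: luminescence of released adenylate kinase using an AK detection reagent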
DENV2 CPE rescue = inhibitors of DENV2 cytopathic effect, primary screen, cell-based, plate reader, single concentration; DENV2-infected cells, cytopathic effect rescue; 350,000 compounds, 1.7% hits; CPE inhibition, % at 9.99 µM; in the data active = CPE inhibition above about 20%, passing the limit was not always enough; tested in BHK-21 cells;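 also: 0% = median of neutral control wells and 100% = median of positive control wells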
AF4-AF9 inh = inhibitors of AF4 peptide binding to AF9, primary screen, biochemical, AlphaScreen, biotin-AF4 peptide, FLAG-AF9, single point | 350,000 compounds, 0.47% hits | inhibition, % at 10 µM;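 active = every replicate reaching a set inhibition limit, whatever the replicate mean, cut at about 25% in these data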;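 also: 0% = plate neutral control median and 100% = total signal loss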
Target sequence (P42568 whole entry, looked up): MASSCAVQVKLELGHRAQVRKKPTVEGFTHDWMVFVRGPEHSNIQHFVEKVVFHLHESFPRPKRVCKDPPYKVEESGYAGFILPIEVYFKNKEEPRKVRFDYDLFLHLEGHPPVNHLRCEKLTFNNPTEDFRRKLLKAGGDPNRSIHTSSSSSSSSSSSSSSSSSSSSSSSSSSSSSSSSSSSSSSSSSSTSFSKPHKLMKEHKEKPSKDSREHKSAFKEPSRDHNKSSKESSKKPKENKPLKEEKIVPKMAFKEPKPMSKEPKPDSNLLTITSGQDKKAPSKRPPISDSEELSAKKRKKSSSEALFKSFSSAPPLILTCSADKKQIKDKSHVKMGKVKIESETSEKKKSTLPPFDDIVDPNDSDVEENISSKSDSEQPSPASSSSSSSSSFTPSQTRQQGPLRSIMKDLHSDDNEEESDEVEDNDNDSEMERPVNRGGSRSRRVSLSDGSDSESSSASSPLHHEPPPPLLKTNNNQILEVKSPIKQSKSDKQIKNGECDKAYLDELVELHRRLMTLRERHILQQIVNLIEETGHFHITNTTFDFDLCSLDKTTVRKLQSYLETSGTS
S100A4 inh HTS = inhibitors of S100A4-myosin IIA peptide binding, primary screen, biochemical, fluorescence polarization, TAMRA-MyoIIA peptide | 360,000 compounds, 0.14% hits | Protein S100-A4 (Homo sapiens), P26447 | inhibition, % at 10.7 µM;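 active = mean inhibition of at least 70% across replicates, with every replicate also reaching that level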
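Material: human S100A4 monomer with TAMRA-labelled myosin IIA peptide; buffer or medium: HEPES pH 7.2 with CaCl2, KCl, NaCl, DTT, Triton; compound dosing: one concentration per compound; schedule: 5 min incubation before reading; benchmarks: neutral control DMSO, positive control TFP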
rRNA inh HTS = reduced GFP signal of wild-type E. coli, primary screen, bacterial rRNA inhibitor project, GFP/RFP fluorescence, OD600, single point. E. coli WT GFP vs humanized-ribosome RFP mutants, 24 h; active compounds read low; DMSO median 0, no signal -100. AID 720706, 2013. GFP signal change (wild-type ribosome), % (test concentration not listed). 350,000 compounds, 1.6% hits;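 active = significant combined selectivity score with lowered wild-type GFP, culture density cut under 30%, mutant RFP and density less affected; inactive = any of these conditions unmet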
Starred values were filed as active, the others as inactive; ! = not confirmed by another sample. Hits are enriched below; roughly 3.2% of the tested compounds scored in any of these assays.

Results for N#Cc1c(NC(=O)c2ccccc2Cl)n(Cc2ccccc2)c2nc3ccccc3nc12 ?
PfHsp90 yeast 2: 11; DENV2 CPE rescue: 8; AF4-AF9 inh: 2; S100A4 inh HTS: -12; rRNA inh HTS: -17*

What do the screens show for `C=C1SC(Nc2c(C)cccc2C)=NC12CCCCC2`?
PfHsp90 yeast 2: 8; Cneo AK release: 4; DENV2 CPE rescue: 0; AF4-AF9 inh: 1; S100A4 inh HTS: -21; rRNA inh HTS: -22*

What do the screens show for `Cc1cc(C)c2c(N=NN(C)C)[nH]nc2n1`?
PfHsp90 yeast 2: 104*; Cneo AK release: 3

Results for O=C(C1CCCCC1)N1CC2(C1)[C@H](c1ccccc1)[C@H](CO)N2Cc1ccc(Cl)cc1 ?
DENV2 CPE rescue: 12; AF4-AF9 inh: 7; S100A4 inh HTS: 1; rRNA inh HTS: -25

Results for COC(=O)c1c(-c2cc(OC)cc(OC)c2)sc2ccc(OC)cc12 ?
PfHsp90 yeast 2: -2; Cneo AK release: -5; DENV2 CPE rescue: -9; AF4-AF9 inh: -4; S100A4 inh HTS: 3; rRNA inh HTS: 0

What do the screens show for `CSC(=S)NN=C(C)c1cccc(C)n1`?
PfHsp90 yeast 2: 105*; DENV2 CPE rescue: inconclusive; AF4-AF9 inh: 12; S100A4 inh HTS: 3; rRNA inh HTS: -5

How did CN(CCO)S(=O)(=O)c1ccc2c(c1)C(=NO)c1cc(S(=O)(=O)N(C)CCO)ccc1-2 do in these assays?
PfHsp90 yeast 2: -36; Cneo AK release: 0; DENV2 CPE rescue: 2; AF4-AF9 inh: 0; S100A4 inh HTS: 2; rRNA inh HTS: -27*

What do the screens show for `CCCn1c(=N)n(CC(O)COc2ccc(C)cc2)c2ccccc21` (configuration not stated)?
PfHsp90 yeast 2: -24; DENV2 CPE rescue: 41*; AF4-AF9 inh: 3; S100A4 inh HTS: -4; rRNA inh HTS: -26*

How did C[C@H](NC(=O)C[C@@H]1C=C[C@H](NC(=O)CN2CCOCC2)[C@@H](CO)O1)c1ccccc1 do in these assays?
Cneo AK release: 91*; DENV2 CPE rescue: 14; AF4-AF9 inh: -1; S100A4 inh HTS: 39; rRNA inh HTS: 4

How did NS(=O)(=O)c1cccc(NC(=O)CSc2nnc(-c3ccccc3F)n2C2CC2)c1 do in these assays?
PfHsp90 yeast 2: -4; Cneo AK release: 5; DENV2 CPE rescue: -1; AF4-AF9 inh: -1; S100A4 inh HTS: 0; rRNA inh HTS: -29*

How did CC(=O)N(C)C[C@H]1Oc2cc(C#CC3CC3)ccc2S(=O)(=O)N([C@H](C)CO)C[C@H]1C do in these assays?
rRNA inh HTS: -1

Results for C[C@@H]1CCCCO[C@H](CN(C)Cc2ccccc2)[C@@H](C)CN([C@@H](C)CO)C(=O)c2cc(NC(=O)c3ccccc3)ccc2O1 ?
Cneo AK release: -3; DENV2 CPE rescue: 54*; rRNA inh HTS: 0

What do the screens show for `C=CCN(c1ccccc1)S(=O)(=O)c1cccc(C(=O)NCC(c2ccc(F)cc2)N2CCOCC2)c1` (configuration not stated)?
PfHsp90 yeast 2: 1; Cneo AK release: -4; DENV2 CPE rescue: 6; AF4-AF9 inh: 9; S100A4 inh HTS: 6; rRNA inh HTS: -10

What do the screens show for `C[C@@H]1CN([C@H](C)CO)C(=O)c2cc(NC(=O)Nc3ccc(C(F)(F)F)cc3)ccc2O[C@@H]1CN(C)Cc1ccncc1`?
Cneo AK release: 2; DENV2 CPE rescue: 57*; AF4-AF9 inh: 2; S100A4 inh HTS: 7; rRNA inh HTS: -12

What do the screens show for `C[C@H]1CCCCO[C@@H](CN(C)C(=O)c2ccncc2)[C@@H](C)CN([C@@H](C)CO)C(=O)c2cc(NC(=O)NC3CCCCC3)ccc2O1`?
Cneo AK release: -12; DENV2 CPE rescue: 21*; rRNA inh HTS: 5
